Measured values gathered from unrelated publications.
Protocols differ between the studies behind these lines.
FLT3 N841I: Receptor-type tyrosine-protein kinase FLT3 (FLT3, Homo sapiens, UniProt P36888, N841I)
FLT3 K663Q: Receptor-type tyrosine-protein kinase FLT3 (FLT3, Homo sapiens, UniProt P36888, K663Q)
FLT3 D835Y: Receptor-type tyrosine-protein kinase FLT3 (FLT3, Homo sapiens, UniProt P36888, D835Y)
FLT3: Receptor-type tyrosine-protein kinase FLT3 (FLT3, Homo sapiens, UniProt P36888)

SMILES | target | assay | conditions | measurement | value
C[C@H]1CC[C@H](n2c3cnccc3c3cnc(Nc4ccc5c(n4)CCN(C(=O)CO)C5)nc32)CC1 | FLT3 N841I | cell-free assay | 1 µM | remaining signal | 0%
CNS(=O)(=O)c1ccc(Nc2ncc(C(F)(F)F)c(N3CCC[C@](C)(O)C3)n2)c(C)c1 | FLT3 N841I | binding, competition with immobilised ligand | 1 µM | remaining binding | 70%
C1=C/COCc2cc(ccc2OCCN2CCCC2)Nc2nccc(n2)-c2cccc(c2)COC/1 | FLT3 K663Q | binding | 0.1 µM | remaining binding | 11%
Cc1cc(S(=O)(=O)N[C@H]2CC[C@H](CN3CCN(c4ccc(C5CCC(=O)NC5=O)cc4F)CC3)CC2)ccc1Nc1ncc(C(F)(F)F)c(N2CCC[C@](C)(O)C2)n1 (stereo partly drawn) | FLT3 N841I | binding, competition with immobilised ligand | 1 µM | remaining binding | 47%
CN1CCN(C(=O)c2ccc(NC(=O)Nc3ccc(N(C)c4ccnc(Nc5ccc(CS(C)(=O)=O)cc5)n4)cc3)cc2)CC1 | FLT3 D835Y | binding | 1 µM | remaining binding | 5.3%
CC#CC(=O)N1CCC[C@H]1c1nc(-c2ccc(C(=O)Nc3ccccn3)cc2)c2c(N)nccn12 | FLT3 N841I | enzyme activity, inhibitor | 1 µM | inhibition | 18%
COc1ccc2oc(-c3ccc4nc(N)oc4c3)c/c(=N\c3ccccc3NC(=O)CCN)c2c1 | FLT3 D835Y | cell-free assay | 1 µM | remaining signal | 92%
C#Cc1cc(-c2cc(Nc3nc(N[C@@H](C)c4ccc(F)cn4)ncc3Cl)n[nH]2)ccc1C=O | FLT3 D835Y | enzyme activity, inhibitor | 0.2 µM | inhibition | 98.5%
Cc1n[nH]c2ccc3nc(-c4ccc(C(=O)NCCN(C)C)cc4F)c4c(c3c12)CCCC4 | FLT3 D835Y | enzyme activity, inhibitor, radiometric | 0.5 µM | remaining activity | 2%
Cc1ccc(NC(=O)c2ccnc(C(F)(F)F)c2)cc1-c1cc(OCCO)nc(N2CCOCC2)c1 | Receptor-type tyrosine-protein kinase FLT3 (FLT3, Homo sapiens, UniProt P36888, R834Q) | binding | 1 µM | remaining binding | 100%
C=CC(=O)N1CCC([C@@H]2CCNc3c(C(N)=O)c(-c4ccc(Oc5ccccc5)cc4)nn32)CC1 | FLT3 D835Y | enzyme activity, inhibitor | 1 µM | inhibition | 81%
CCCCC(=O)Nc1ccc(-c2ccc3ncn(CCC)c(=O)c3c2)cn1 | FLT3 K663Q | binding, competition with immobilised ligand | 0.5 µM | remaining binding | 96%
O=C1C=C(Nc2ccc(OCc3cn(Cc4ccccc4)nn3)cc2)C(=O)c2ccccc21 | FLT3 | enzyme activity, inhibitor, radiometric | 10 µM | inhibition | 46%
N#Cc1ccc(NC(=O)Nc2ccccc2)cc1 | FLT3 | cell-free assay, competition with immobilised ligand | 25 µM | remaining binding | 100%
COc1ccc2[nH]c3c4[nH]c5ccc(OC)cc5c4c4c(c3c2c1)C(=O)NC4=O | Receptor-type tyrosine-protein kinase FLT3 (FLT3, Homo sapiens, UniProt P36888, D835V) | binding | 1 µM | remaining binding | 4%
